# RAM network inh: yeast RAM network inhibition; S. cerevisiae dse1pr::URA3 reporter, 5-FOA growth OD615, 2 d; analog-sensitive cbk1-as2 kinase mutant strain; inhibition, % at 50 µM; hit rate 1.8% among 190,000;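 active = inhibition above a set limit, 3 SD over mean compound inhibition, cut at about 8.4% in these data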;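 note: 0% = DMSO-only wells with no growth and 100% = 10 µM 1-NA-PP1 full growth; inhibition rescues growth on 5-FOA so higher OD means more RAM inhibition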
# Yeast growth inh: chemicals that inhibit yeast BB579 growth in restrictive medium (lifespan-shortening candidates). AID 804. inhibition, % at 10 µM. S. cerevisiae BB579 growth, OD615, 48 h. hit rate 0.51% among 140,000;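 active = inhibition above a set limit, 3 SD over the mean compound inhibition, cut at about 44% in these data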
#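 Assay system: S. cerevisiae DeaD strain BB579 yeast. Medium: CSMM-D restrictive synthetic medium containing dextrose (glucose). Times: 4 h cell preincubation, 48 h compound exposure, 30 °C humidified. Signal: OD615 turbidity measurement. Benchmarks: positive control amphotericin B 10 µg/mL.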
# Yeast lifespan up: yeast lifespan extension. S. cerevisiae growth with nicotinamide, OD615; deaD strain in restrictive glucose medium. inhibition of the nicotinamide effect, % at 10 µM. hit rate 0.68% among 130,000;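 active = inhibition above a set limit, placed 3 SD over the median of all compounds, cut at about 26% in these data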;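 note: 0% = nicotinamide-treated wells and 100% = cells grown without nicotinamide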
#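 System: DeaD-strain S. cerevisiae / Buffer or medium: CSMM-D, restrictive glucose (dextrose) synthetic minimal medium / Probe or stimulus: nicotinamide, 1.5 mM, co-present with compound / Compound: one concentration, 10 µM, DMSO 0.25% / Incubation: 48 h compound exposure at 30 °C, humidified / Technique: optical density (absorbance) at 615 nm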
# Phagocytosis inh: macrophage phagocytosis inhibition | J774A.1 macrophage IgG-bead phagocytosis, imaging | inhibition, % at 5 µM | hit rate 0.07% among 110,000 | AID 1029;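 active = inhibition above the mean of the plate negative controls plus 5 SD, cut at about 13% in these data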;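 note: phagocytic index as fraction of beads internalized from green versus red external bead signal; plate controls were DMSO negative control for no effect and cytochalasin-D positive control for full effect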
# Active calls of the source: *; nt = no result shown; [ ] = another dose, or the depositor's remark. Rows were chosen to be rich in hits. Some 2.7% of all compounds tested hit in one or more screens of this group.
SMILES,RAM network inh,Yeast growth inh,Yeast lifespan up,Phagocytosis inh
CCOCCc1c(O)nc(SCCOc2ccc(C)c(C)c2)[nH]c1=O,4,nt,nt,nt
COc1ccccc1-c1c(C(F)(F)F)oc2cc(OC(=O)c3ccc([N+](=O)[O-])cc3)ccc2c1=O,0,5,6,-9
Cc1nc(-c2ccccc2)sc1C(=O)O,0,nt,nt,nt
COc1ccccc1OCc1nnc(SCC(=O)c2cc(Cl)ccc2OC)o1,9.5*,-70,-36,0
C[C@@H](C(=O)NCc1ccc(S(C)(=O)=O)cc1)[C@H]1C[C@]1(C)[C@H](NC(=O)OCc1ccccc1)c1ccccc1,9.2*,-23,3,nt
COCc1cc(S(=O)c2ccc(Cl)cc2)nc(C)n1 (configuration not stated),-1,nt,nt,nt
O=C(NCc1ccc2c(c1)OCO2)c1ccc(NS(=O)(=O)c2ccc3c(c2)OCCO3)cc1,8.5*,-24,-5,nt
C/C(=N\NC(=S)NCc1ccccc1)c1ccc(C)o1,4,nt,nt,nt
CN(C)c1ccc(/C=C/c2ccc3ccccc3[n+]2C)cc1,2,66*,2,-8
Cc1ccc(NC(=O)COC(=O)c2cc(Cl)ccc2[N+](=O)[O-])cc1,3,2,-4,24*[artifact]
COC(=O)c1ccc(COC(=O)CCc2nc(-c3ccccc3)c(-c3ccccc3)o2)cc1,11*,-37,-12,-1
CN(C)c1ccc([C@@H]2[C@@H]([N+](=O)[O-])[C@H]3C=Cc4ccccc4N3[C@H]2C(=O)c2ccc(Cl)cc2)cc1,2,-9,32*,-7
COc1cc(OC)c(NC(=O)CCCn2c(=O)oc3ccccc32)cc1Cl,11*,-19,2,-10
CCOC(=O)C1=C(c2ccccc2)N=c2s/c(=C\c3ccco3)c(=O)n2C1c1cccs1 (configuration not stated),5,-38,3,nt
O=C(/C=C(\O)c1ccc(Cl)cc1)C(=O)NNC(=O)C(O)(c1ccccc1)c1ccccc1,0,-32,62*,-2
O=C(/C=C/Sc1ccccc1)c1ccccc1,0,-72,25,2
Cc1nc(SCC(=O)Nc2ccccc2)c2oc3ccccc3c2n1,0,-9,-20,1
Cc1nc(CN2CCN(Cc3nc(C(c4ccccc4)c4ccccc4)no3)CC2)cs1,-1,nt,nt,nt
Cc1cc(NS(=O)(=O)c2ccc(NS(=O)(=O)c3ccc(CC(C)C)cc3)cc2)nc(C)n1,0,nt,nt,nt
CCOC(=O)N1CCC(N2CCN(C3CCCC3)C(CCO)C2)CC1 (configuration not stated),1,nt,nt,nt
CC(=O)c1ccc(NC(=O)c2cnsn2)cc1,2,nt,nt,nt
CC(C)CNC(=O)c1ccccc1NC(=O)CN(c1ccccc1)S(=O)(=O)N(C)C,1,nt,nt,nt
Cc1ccc(OCC(=O)NN=C2c3ccccc3-c3ccccc32)cc1,2,-26,-4,1
Cc1ccc(/C=C2/SC(=S)N(CC(=O)Nc3ncc(Cc4ccc(C)cc4)s3)C2=O)cc1,11*,-48,-10,-1
Cc1ccc(N2NC(=O)/C(=C\c3cc4c(cc3[N+](=O)[O-])OCO4)C2=O)cc1C,0,-46,49*,nt
SMILES,RAM network inh,Yeast growth inh,Yeast lifespan up,Phagocytosis inh
CCN1/C(=C/c2ccc3cc(C)ccc3[n+]2CC)Sc2ccccc21,-3,98*,-11,-19
O=[N+]([O-])c1ccc(Nc2nc(N/N=C\c3ccc4c(c3)OCO4)nc(N3CCCCC3)n2)cc1,11*,-15,13,nt
CC(N=Cc1cc([N+](=O)[O-])ccc1O)c1ccccc1 (configuration not stated),-1,nt,nt,nt
CC(C)(C)c1ccc(NC(=O)COC(=O)c2ccc([N+](=O)[O-])s2)cc1,-2,100*,-11,5
COc1cccc(C(=O)NC(C)c2ccc(Br)cc2)c1 (configuration not stated),0,-20,6,-2
CCCCC(=O)NC1(C(F)(F)F)C(=O)N(CC(C)C)C2=C1C(=O)CC(C)(C)C2 (configuration not stated),0,-34,-4,-2
O=S(=O)(Nc1ccc(-n2cccc2)cc1)c1ccc(Cl)cc1Cl,3,74*,-26,0
O=C(COC(=O)c1ccccc1NS(=O)(=O)c1ccc(Cl)cc1)NCc1ccccc1,11*,-47,8,-3
Cn1c(=O)[nH]c2ccc([N+](=O)[O-])nc21,1,1,3,-2
O=C(COC(=O)C1CC1)NCc1ccccc1Cl,1,-26,-10,-1
CN1C(=O)c2cccc3c(Cl)ccc(c23)C1=O,0,61*,-9,-1
COCC(=O)Nc1ccc(C(=O)Nc2ccccc2Cl)cc1,2,nt,nt,nt
COc1ccc(C)cc1NC(=O)C(OC(=O)c1cc(C)oc1C)c1ccccc1 (configuration not stated),11*,-13,5,-6
CCOc1ccc2c(c1)-c1c(ssc1=S)C(C)(C)N2C,8.8*,-9,39*,0
Cc1cc(C)cc(OCC(=O)Nc2ccc3c(c2)C(=O)c2ccccc2C3=O)c1,2,-36,-4,23
CCOc1cc(C)c(C(C)C)cc1S(=O)(=O)NCc1ccccn1,3,-45,59*,-1
O=C(CCCOc1ccccc1)NC(=S)Nc1ccccc1,2,nt,nt,nt
Cc1cc2c(cc(C(=O)O)n2C)s1,-1,56*,-7,-1
CCOc1cc(/C=N/Nc2ccccc2Cl)ccc1OCC(=O)O,-2,96*,-9,-4
CCc1cccc(Nc2cnn(C34C[C@@H]5C[C@@H](CC(CC(=O)O)(C5)C3)C4)c(=O)c2Cl)c1,6,nt,nt,nt
CC1CCCC2(C1)NC(=S)c1c(sc3c1CCCC3)N2 (configuration not stated),2,86*,-15,-2
COc1ccc(C(=O)N/C(=C\c2cn(S(=O)(=O)N(C)C)c3ccccc23)C(=O)NC(C)C)cc1,9.3*,nt,nt,nt
COc1cc(OC)nc(NC(=O)CS(=O)(=O)c2ccccc2)n1,-1,56*,nt,nt
O=C1c2cccc3c(O)ccc(c23)C(=O)N1Cc1ccco1,5,nt,nt,nt
CCOC(=O)N1CCC(=C2c3ccc(Cl)cc3CCc3cccnc32)CC1,1,-56,33*,nt
SMILES,RAM network inh,Yeast growth inh,Yeast lifespan up,Phagocytosis inh
CCCn1c(CNc2ccccc2O)nc2ccccc21,0,45*,4,0
CCOC(=O)c1ccc2nc(NC(=O)C(C)C)sc2c1,0,-14,-20,nt
Cc1nnc(SC(C)C(=O)Nc2ccc(S(=O)(=O)N3CCCCCC3)cc2)s1 (configuration not stated),9.2*,-51,-21,1
CCN(CC)S(=O)(=O)c1ccc(NC(=O)COC(=O)CNS(=O)(=O)/C=C/c2ccccc2)cc1,8.4*,-40,0,-8
CC1Cc2ccccc2N1C(=O)CSc1nnnn1Cc1ccccc1 (configuration not stated),8.7*,-23,3,-1
O=C(O)c1cccc(N/N=C/c2sc(N3CCOCC3)nc2-c2ccccc2)c1,1,-1,-3,-7
CCOC(=O)CNC(=O)N1CCCC(C(=O)c2cccc(Cl)c2)C1 (configuration not stated),3,nt,nt,nt

# Source: PubChem
